Experimental data gathered from unrelated publications.
Protocols differ between the studies behind these lines.
Target: Death-associated protein kinase 1 (DAPK1, Homo sapiens, UniProt P53355)

SMILES	test	setting	measurement	result
CNC(=O)c1cc(Oc2ccc(NC(=O)Nc3ccc(Cl)c(C(F)(F)F)c3)cc2)ccn1	enzyme activity, inhibitor	0.3 µM	inhibition	16%
Cc1ccc(C(=O)Nc2ccc(CN3CCN(C)CC3)c(C(F)(F)F)c2)cc1C#Cc1cnc2cccnn12	enzyme activity, inhibitor	23.5 nM	remaining activity	95%
FC(F)c1nc2ccccc2n1-c1nc(N2CCOCC2)nc(N2CCOCC2)n1	enzyme activity, inhibitor	10 µM	remaining activity	75%
FC(F)(F)Oc1cccc(-c2cnc3ccc(-c4ccncc4)nn23)c1	enzyme activity, inhibitor, radiometric	5 µM	activity vs control	91%
CN(C)C1CCN(CC#Cc2nn(C3CCCC3)c3nc(NCc4ccccc4)ncc23)C1 (centres unmarked)	enzyme activity, inhibitor, FRET	1 µM	inhibition	-2%
O=C1Nc2ccc(Cl)cc2C1=Cc1cc(Cl)c(O)c(Cl)c1	cell-free assay	0.5 µM	remaining signal	90%
Cc1ccc(Nc2nccc(N(C)c3ccc4c(C)n(C)nc4c3)n2)cc1S(N)(=O)=O	enzyme activity, inhibitor	0.3 µM	inhibition	16%
CS(=O)(=O)CCNCc1ccc(-c2ccc3ncnc(Nc4ccc(OCc5cccc(F)c5)c(Cl)c4)c3c2)o1	cell-free assay	0.5 µM	remaining signal	107%
CC(C)(O)[C@H]1CC[C@H](Nc2ccc3ncc(-c4cccc(C(F)(F)F)c4)n3n2)CC1	enzyme activity, inhibitor	1 µM	remaining activity	110%
Cc1ncc([N+](=O)[O-])n1C(=NO)c1ccccc1C(F)(F)F	enzyme activity, inhibitor	10 µM	inhibition	16.5%
Cc1nc(N2CC[C@@H](O)C2)ncc1-c1cc(C(F)(F)F)cc2[nH]ncc12	binding, competition with immobilised ligand	1 µM	remaining binding	89%
CCCOc1ccc(OC)c(F)c1C(=O)c1ccc(C(=O)N[C@@H]2CNC[C@H]2NC(=O)c2ccc3[nH]ncc3c2)cc1	enzyme activity, inhibitor	10 µM	remaining activity	81%
CCOC(=O)c1cc2cc(-c3cc(C(=O)NCc4ccc(C(=O)O)cc4)nn3C)ccc2[nH]1	cell-free assay, competition with immobilised ligand	0.1 µM	remaining binding	84%
Nc1nc(Nc2ccc(S(N)(=O)=O)cc2)nn1C(=O)c1c(F)cccc1F	cell-free assay	0.5 µM	remaining signal	93.8%
C[C@@]1(Cc2ccc(C#N)cc2)C(=O)N(c2cc(Cl)cc(Cl)c2)c2ncc(C(=O)NC3(c4nc(C5CCC5)no4)CC3)n21	cell-free assay, competition with immobilised ligand	1 µM	remaining binding	100%
CCN(CC)CCNC(=O)c1c(C)[nH]c(/C=C2\C(=O)Nc3ccc(F)cc32)c1C	cell-free assay	0.5 µM	remaining signal	66.9%
O=C(Nc1cnc(Oc2ccc(F)cc2)nc1)N1CCc2ncccc2[C@@H]1c1ccc(F)cc1	cell-free assay, competition with immobilised ligand	1 µM	remaining binding	78%
Nc1ncnc2occ(-c3ccc(NC(=O)Nc4cc(C(F)(F)F)ccc4F)cc3)c12	cell-free assay, inhibitor	20 µM	remaining signal	29%
N#Cc1ccc(Nc2ccc3[nH]c(=O)[nH]c3c2)c(Cl)c1	cell-free assay, competition with immobilised ligand	1 µM	remaining binding	100%
Cc1cc(NC(=O)c2cccc3cc(-c4cccc5[nH]nc(N)c45)ccc23)ccc1F	enzyme activity, inhibitor	0.1 µM	activity vs control	88%
C[C@@H]1CN(c2cc(-c3nn(C)c4ccc(OC5(C)CC5)cc34)ncn2)C[C@H](C)O1	cell-free assay, competition with immobilised ligand	1 µM	remaining binding	100%
COc1cc(Nc2cnc(C#N)c(O[C@H](C)CN(C)C)n2)ncc1-c1cnn(C)c1	enzyme activity, inhibitor, radiometric	1 µM	remaining activity	95%
CN(C)c1ncnc(-c2ccc3nc(Nc4cc(CN5CCN(C(=O)CC(F)(F)F)CC5)ccn4)[nH]c3c2)c1Cl	cell-free assay, competition with immobilised ligand	1 µM	remaining binding	100%
CC(C)(C)c1nc(-c2cccc(NS(=O)(=O)c3c(F)cccc3F)c2F)c(-c2ccnc(N)n2)s1	enzyme activity, inhibitor, radiometric	1 µM	remaining activity	75%
CCCCN(CCCC)C(=O)CN1C[C@H](c2cc(OC)c3c(c2)OCO3)[C@@H](C(=O)O)[C@@H]1CC(C)(C)CCC	cell-free assay, competition with immobilised ligand	1 µM	remaining binding	100%
O=C(Nc1cnn(-c2csc(C(=O)NC3COC3)c2)c1)Nc1c(F)cccc1Cl	enzyme activity, inhibitor	5 µM	remaining activity	98.9%
